# Rows were chosen to be rich in hits. Some 7.1% of all compounds tested hit in one or more screens of this group.
# HUVEC inhibit – inhibitors of human endothelial cell proliferation; viability, % at 10 µM (by protocol); HUVEC proliferation, CellTiter-Glo luminescence, 72 h; hits give low values; actives 1.1% (n = 86,000); AID 648;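 active means viability at or below 30%; inactive means viability above 30%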;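 further: 100% = median luminescence of DMSO-only cell control wells on each plate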
# Cav3 T inh – inhibitors of human Cav3.2 T-type calcium channel | actives 4% (n = 100,000) | Cav3.2-expressing cells, Fluo-4 calcium fluorescence FDSS; hits give low values | B-score at 10 µM | AID 449739 | O95180;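 active means single-dose well whose peak fluorescence ratio is a statistical outlier from its plate by either plate-standardised score or position-corrected B-score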
# H69AR inhibit – blocks growth of human H69AR lung tumor cells; H69AR lung tumor viability, ATP luminescence, 72 h; hits give low values; viability, % at 10 µM; actives 6% (n = 85,000);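 active means viability at or below 40%; inactive means viability above 40%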;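 further: multidrug resistant small cell line overexpressing MRP-1 efflux transporter; 100% = mean luminescence of untreated control wells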
# PTEN del growth – suppresses growth of cells with PTEN deletion; HCT116 PTEN-null viability, CellTiter-Glo, 60 h; hits give low values; viability, % at 10 µM; actives 1.2% (n = 140,000); AID 827;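 active means viability at or below a set limit, 4 SD under the median of all tested compounds, cut at about 3.7% in these data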;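 further: PTEN knockout HCT116 line with beta catenin targeted HCT116 as companion control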
# HCT116 bCat-KO – beta-catenin-lacking colon tumor cell growth suppression; viability, % at 10 µM; HCT116 beta-catenin knockout viability, CellTiter-Glo, 60 h; hits give low values; actives 1.5% (n = 140,000); AID 818;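 active means viability at or under a set limit, the compound median less 4 SD, cut at about 6% in these data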;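 further: 0% = Hyamine 1622 control at 20 µM and 100% = untreated cell control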
# Lung fibro prol – blocks proliferation of human lung fibroblasts; LL 47 human lung fibroblast viability, ATP luminescence; hits give low values; viability, % at 10 µM; actives 1.1% (n = 85,000);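 active means viability at or below 50% in the single dose screen; inactive means viability above 50%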;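 further: compound exposure lasted 72 h before the ATP readout; 100% = median luminescence of untreated cell-only wells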
#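 Assay system: human lung fibroblast line LL 47, low passage. Input: 1,150 fibroblasts seeded per well. Times: overnight cell rest, 72 h compound treatment at 37 °C. Evaluation: % viability of median cell-only signal. Technique: luminescent ATP detection, CellTiter-Glo. Control set: cell-only wells, no compound.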
# Active calls of the source: *; . = no result shown.
SMILES,HUVEC inhibit,Cav3 T inh,H69AR inhibit,PTEN del growth,HCT116 bCat-KO,Lung fibro prol
CC(C)CC(/C(O)=C(\C#N)c1nc2ccccc2[nH]1)N1C(=O)c2ccccc2C1=O (stereo not drawn),95,-6.6*,64,77,78,92
COc1cccc2c1C(=O)c1c(O)c3c(c(O)c1C2=O)C[C@@](O)(C(=O)CO)C[C@@H]3O[C@H]1C[C@H](N)[C@H](O)[C@H](C)O1,.,-5.7*,.,4,4.1*,.
COc1ccc(-n2ncc3c(NCCCN4CCOCC4)ncnc32)cc1,93,1.4,88,104,107,102
CSC(=Nc1ccc(Cl)cc1)N[n+]1ccccc1,.,.,.,88,92,.
Oc1ccc(F)cc1-c1cc(-c2ccc3c(c2)OCCO3)n[nH]1,66,-0.24,37*,44,18,77
O=S(=O)(NCCCCCNS(=O)(=O)c1ccc(F)cc1)c1ccc(F)cc1,96,-5.8*,86,81,78,103
CC(C)c1nc(SCC(=O)Nc2ccc3c(c2)OCCO3)c2c(=O)n(C)c(=O)n(C)c2n1,75,0.61,31*,81,76,106
COc1ccc(Nc2nc(N3CCCCC3)c3ccccc3n2)cc1,.,-2.5,.,10,10,.
CCCCn1nc(C(=O)N[C@@H](CCSC)c2nc3ccccc3[nH]2)c2ccccc2c1=O,76,-3.6,36*,42,46,97
CCCCOn1c(C)c(C(=O)OCC)c2c3nonc3ccc21,95,-2.7,60,.,.,94
COc1ccc(-c2cc(C(=O)Nc3cc(OC)cc(C(=O)Nc4cccc(C(F)(F)F)c4)c3)[nH]n2)cc1,.,-0.67,.,.,.,.
COc1ccc(S(=O)(=O)Nc2cc3c(C(C)=O)c(C)oc3c3ccccc23)cc1,37,-3.1,25*,19,19,51
Cc1ccc2[nH]c(=O)c(CN(CCCN3CCOCC3)C(=O)Nc3cccc(Cl)c3)cc2c1,8.5*,.,20*,33,40,64
C=CCc1cc(C(=O)N2CCCCC2)ccc1O,96,.,77,98,91,107
O=C(NCCN1CCOCC1)c1cc(=O)[nH]c2ccc(Br)cc12,89,.,89,84,94,104
CCn1c(CNC(=O)c2cccc(C)c2)nnc1SCC(=O)Nc1cccc(OC)c1,77,-0.57,.,108,103,106
O=C(CN1C(=O)c2ccccc2C1=O)Nc1ccccc1C(=O)NC1CCCCC1,90,1.1,85,109,99,96
CCSc1ccccc1C(=O)n1nnc2ccccc21,81,0.037,12*,98,95,86
COc1ccccc1-c1c(C)nn2c(N3CCCCCC3)cc(C)nc12,.,-1.5,.,3.2*,2.6*,.
N#C/C(=C\c1cccnc1)C(=O)NC1CCCCC1,.,.,.,60,60,.
CC#CC[N+](C)(C)CCCCCCCCCCCC,.,.,.,0.6*,0.8*,.
CCOC(=O)c1cc(-c2ccncc2)nc2c1c(C)nn2C,46,0.8,33*,48,44,57
CCC(C)(C)NC(=O)c1cc([N+](=O)[O-])ccc1N1CCOCC1,.,.,.,90,96,.
O=C(CC(Nc1ccc(F)cc1)c1ccccc1)c1ccccc1 (stereo not drawn),.,.,.,3.4*,8,.
CC1CCCCC1NC(=O)CSc1nnc(-c2ccccc2)n1N (stereo not drawn),89,0.22,107,103,94,94
SMILES,HUVEC inhibit,Cav3 T inh,H69AR inhibit,PTEN del growth,HCT116 bCat-KO,Lung fibro prol
O=C(COC(=O)/C(=C/c1cccs1)c1cccs1)NC(c1ccccc1)c1ccccc1,.,.,.,84,92,.
N=c1c(-c2nc3ccccc3[nH]2)cc(C(=O)c2cccs2)nn1-c1ccccc1,70,0.39,5.4*,54,47,86
Cc1ccc2[nH]c(O)c(N=NC(=O)CCc3ccccc3)c2c1Br,.,.,.,22,30,.
O=C(c1ccco1)n1nc(-c2ccccc2)nc1NCc1ccco1,91,-0.049,81,105,95,93
O=[N+]([O-])c1ccc(Cl)cc1Sc1cccc2cccnc12,90,-0.77,78,92,96,82
CC(=O)N(Cc1ccc(F)cc1)C1=C(NCc2ccccc2)C(=O)c2ccccc2C1=O,3.4*,-5.1*,3.5*,1.2*,1.4*,2.6*
CCOC(=O)c1cc(-c2ccccc2)nc2c1c(C)nn2-c1ccccn1,77,-1.7,45,38,54,66
